Measurements from PubChem BioAssay AID1885 (Broad Institute, 2009).
Among all 300,000 compounds or so, about 4,400 (1.5%) were called active. What follows is part of a selection rich in actives, with near analogues and random picks from the rest. Unmarked numbers belong to inactive results.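 How the source made its calls: active means mean inhibition across valid replicates above about 55% (limit read from the data); inconclusive means mean below that limit but half or more replicates reach it; inactive means mean below it, under half of replicates reach it.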

test: Trypanosoma cruzi replication blockers in host cells – luminescence, NIH3T3 host cells, primary screen (AID 1885);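 further: signal also drops with host cell toxicity which is not excluded here; 0% = plate median of DMSO wells and 100% = zero luminescence signal; higher percent means less beta-gal luminescence so fewer parasites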; conditions: T. cruzi beta-gal in NIH3T3, luminescence, 90 h; active compounds read high; concentration not given here
How it was run: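 Material: NIH/3T3 host cells with β-galactosidase reporter T. cruzi; Input: 5,000 host fibroblasts per well; Medium: DMEM, 2% fetal bovine serum; Compound: 50 nL DMSO compound solution per well; Schedule: 3 h host attachment, then at least 90 h co-culture; Detection: luminescent β-galactosidase signal after 60 min lysis.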

SMILES	inhibition
CCC(=O)Nc1nc2ccccc2n1Cc1ccccc1C	45.5%
Cc1cccc(NC(=O)c2ccc([N+](=O)[O-])o2)c1	41.2%
Cc1cc(Cl)ccc1OCc1nc(-c2ccncc2)no1	74.8% (active)
COc1ccc(C2CC(c3ccccc3)=NN2C(=O)c2ccc(Cl)c([N+](=O)[O-])c2)cc1 (stereo unspecified)	54.8% (active)
Cc1ccc(S(=O)(=O)N(C)C)cc1NC(=O)COC(=O)/C=C/c1cccs1	-8.51%
CCc1c(C)nc(SCC(=O)NC2CCCC2)[nH]c1=O	-9.04%
O=C(N/N=C/c1cc(Br)c(O)c([N+](=O)[O-])c1)C(O)(c1ccccc1)c1ccccc1	-7.65%
COc1ccc(NC(=O)CSc2nc(NS(=O)(=O)c3ccc(C)cc3)cc(=O)[nH]2)cc1	7.86%
CCn1c(/C=C/c2ccc([N+](=O)[O-])o2)nc2ccccc2c1=O	85.9% (active)
CCN1C(=O)[C@@H]2[C@@H](c3ccc(-c4cccc(Cl)c4)cc3)N3CCC[C@@]3(C(=O)OC)[C@@H]2C1=O	4.08%
CCOC(=O)c1sc(=NC(=O)c2ccc(Br)cc2)n(C)c1C	-5.34%
Cc1ccc(N2CC(C(=O)Nc3cc(Cl)ccc3-n3cncn3)CC2=O)cc1 (stereo unspecified)	-5.75%
COc1ccc2ccccc2c1/C=N/NC(=O)c1cc(C)[nH]n1	-14.2%
COc1nc(N=C(N)N)nc2c(C)cccc12	44.2%
O=S(=O)(NCCS(=O)(=O)N1CCN(c2ccccc2)CC1)c1ccc(F)cc1	-2.33%
COC(=O)C1=C(C)Nc2ncnn2C1c1ccco1 (stereo unspecified)	-1.94%
O=C(CCC1CCCN(C(=O)c2ccc(F)c(F)c2)C1)N1CCN(c2ccccn2)CC1 (stereo unspecified)	9.19%
COc1ccc(CCNC(=O)C2CCCN(Cc3nc(-c4cccc(Cl)c4)oc3C)C2)cc1OC (stereo unspecified)	61.6% (active)
O=C1[C@H]2[C@@H](c3ccc(F)cc3)N3C(=O)N(c4ccc(C(F)(F)F)cc4)C(=O)[C@@]3(Cc3ccccc3)[C@H]2C(=O)N1C1CCCCC1	36.5%
Cc1cccc(OCC(O)CN2CCN(CCN3C(=O)c4cccc5cccc(c45)C3=O)CC2)c1C (stereo unspecified)	67.1% (active)
O=S(=O)(NC1CCCCC1N1CCN(c2ccccc2F)CC1)c1ccccc1 (stereo unspecified)	20.8%
O=C(C1=C[C@H](c2coc3ccccc3c2=O)C[C@H](OCc2ccc(CO)cc2)O1)N1CCN(Cc2ccccc2)CC1	33.6%
CCN1C(=O)[C@@H]2[C@@H](c3ccc(-c4ccc(OC)cc4)c(OC)c3)N3CCC[C@@]3(C(=O)OC)[C@@H]2C1=O	-10.1%

SMILES	inhibition
CC(C)(C)c1cc(C(=O)N/N=C/c2ccc([N+](=O)[O-])s2)n[nH]1	57.6% (active)
COc1cnn(-c2ccc([N+](=O)[O-])cc2)c(=O)c1Cl	7.92%
CCN1CCN(c2ccc(S(=O)(=O)N3CCCCC3)cc2NC(=O)Cc2c(Cl)cccc2Cl)CC1	65.7% (active)
COC(=O)COc1ccc2c(c1C)O/C(=C\c1ccco1)C2=O	0.57%
Cc1ccc(N(CCC(=O)O)S(=O)(=O)c2cccc(C(F)(F)F)c2)cc1	-18.4%
Cc1ccc(NC(=O)/C(=C/c2ccc([N+](=O)[O-])cc2)NC(=O)c2ccccc2)cc1	1.7%
Cn1c(=O)c(=O)n(C)c2cc(S(=O)(=O)NCCN3CCN(c4ccccc4F)CC3)ccc21	56% (active)
Cc1ccc(S(=O)(=O)N2CCCC2C(=O)OCc2nc3sc(C)c(C)c3c(=O)[nH]2)cc1 (stereo unspecified)	-13%
O=C(NCCCn1ccnc1)c1ccccc1F	7.44%
COc1cc(NC(=O)CCNC(=O)Cn2ccc3ccccc3c2=O)cc(OC)c1OC	-1.49%
Cn1c(=O)c(=O)n(C)c2cc(S(=O)(=O)NCCc3ccccc3)ccc21	-8.33%
COc1ccc(Cl)cc1NS(=O)(=O)c1cccc(C(=O)NC2CCC(O)CC2)c1 (stereo unspecified)	3.45%
CCCn1nc(C(=O)NNC(=O)CSCC(=O)Nc2cc(C)on2)c2ccccc2c1=O	-11.5%
CSc1n[nH]c(=S)n1N	-10.3%
c1ccc2c(c1)C(=NC1CCCCC1)NC2=NC1CCCCC1	55.5% (active)
Cc1noc(C)c1CSCC(=O)Nc1ccc(Br)cc1Cl	1.67%
CN1C2CCC1CC(NC(=O)c1ccc([N+](=O)[O-])cc1)C2 (stereo unspecified)	8.42%
COc1ccc(NC(=O)C(=O)NCC(c2ccco2)N2CCc3ccccc3C2)cc1 (stereo unspecified)	9.29%
O=C(NCC(c1ccco1)N1CCc2ccccc2C1)c1ccccc1Cl (stereo unspecified)	-5.54%
Cc1c(C(=O)N2CCCC2)c(S(=O)(=O)NCC(C)c2ccccc2)c(C)n1C (stereo unspecified)	-5.32%
COc1ccc(C(=O)NCC2CCCN2S(=O)(=O)c2cccs2)cc1OC (stereo unspecified)	-3.88%
Cc1c(NC(=O)C(C)OC(=O)c2c3c(nc4ccccc24)CCC(C)C3)c(=O)n(-c2ccccc2)n1C (stereo unspecified)	-9.27%
CCN(CC(=O)Nc1cc(Cl)ccc1C)C(=O)CSCc1ccc(C)cc1	7.73%

SMILES	inhibition
CCOC(=O)c1cnc(-n2nc(C)cc2C)nc1Nc1cccc(C(C)=O)c1	-12.3%
Cc1nc2ccccc2nc1N/N=C/c1ccc(O)cc1O	60% (active)
O=C(NCCCNC(=O)NC1CCCCC1)NC1CCCCC1	-9.22%
O=C(Cc1ccc(S(=O)(=O)N2CCOCC2)s1)NCCOc1ccccc1F	5.5%
CCOC(=O)CNc1nc(Cl)nc(Nc2ccc(OC)cc2OC)n1	-0.745%
C/C(=N\NC(=O)Cc1ccc(Br)cc1)c1cccnc1	-9.89%
CCCC1(C(=O)OCC)NC(c2ccc(N(C)C)cc2)C2C(=O)N(c3ccc4c(c3)OCCO4)C(=O)C21 (stereo unspecified)	-15%
COc1ccc(-c2cc(C(=O)N(C)CC(=O)Nc3ccccc3Cl)c3ccccc3n2)cc1OC	9.44%
COc1ccccc1NS(=O)(=O)c1ccc(C)c(C(=O)NCC(c2ccco2)N(C)C)c1 (stereo unspecified)	4.14%
COc1cccc2sc(Nc3nc(C)c(C(C)=O)s3)nc12	89.1% (active)
CCOC(=O)c1cnc(-n2nc(C)cc2C)nc1NNc1cc(C)nc(-c2ccccc2)n1	54.9% (active)
COc1cc2ccccc2cc1C(=O)Nc1ccncc1	6.55%
O=C(Nc1cc(Cl)ccc1N1CCOCC1)c1ccc(N2CCCC2=O)cc1	-1.5%
CC1C(=O)Nc2ccccc2N1C(=O)c1ccc(F)cc1F (stereo unspecified)	0.146%
Cc1ccc(-n2nc3ccc(NC(=O)/C=C/c4ccco4)cc3n2)cc1C	-97.4%
O=[N+]([O-])c1ccc(NCCCN2CCOCC2)c(Cl)c1	10.6%
Fc1ccc2c(c1)C(c1cccnc1)=NNC(c1cccs1)=N2	-7.53%
O=[N+]([O-])c1ccccc1OCCCCN1CCCCC1	1.28%
Cc1ccc(-c2ccc(/C=N/NC(=O)CN3CCOCC3)o2)cc1[N+](=O)[O-]	-11.4%
c1ccc(C2=Nc3cccc4cccc(c34)N2)cc1	7.49%
CN(CC(=O)Nc1ccc(F)cc1)CC(=O)Nc1ccc(Cl)c(S(=O)(=O)N2CCOCC2)c1	-1.87%
CCCc1nc2c(c(=O)c3ccccc3n2C)c(=O)n1C1CCCCCC1	22.4%
O=C(CSc1nc2[nH]ncc2c(=O)[nH]1)Nc1ccc(F)cc1	-0.401%

SMILES	inhibition
CC(=O)/C(=N\Nc1ccc(Cl)cc1Cl)Sc1cccc2cccnc12	67.6% (active)
Cc1cc(C(=O)N/N=C/c2cc([N+](=O)[O-])cc(C)c2O)n[nH]1	-40.2%
O=C(Nc1ccc2ccccc2c1)Nc1ccc2snnc2c1	57.6% (active)
COc1ccccc1C(CNC(=O)c1cccc(NS(=O)(=O)c2ccc(Br)cc2)c1)N(C)C (stereo unspecified)	0.0669%
Cc1cccc(C(=O)OC(C)CN2CCN(C)CC2)c1 (stereo unspecified)	56.8% (active)
CC(C)CN(C(=O)COC(=O)c1ccc(Cl)c(N)c1)c1c(N)n(Cc2ccccc2)c(=O)[nH]c1=O	10.2%
CCn1c(=O)c([N+](=O)[O-])c(NCc2ccc3c(c2)OCO3)c2ccccc21	24.6%
CC(=O)Nc1cccc(C(=O)OCC(=O)Nc2nnc(-c3ccccc3)o2)c1	-2%
COC(=O)C1(C)NC(c2ccc(F)cc2)C2C(=O)N(c3ccccc3)C(=O)C21 (stereo unspecified)	-17.7%
COc1ccc(-n2nnnc2CNC(=O)c2ccc3ccccc3c2)cc1	-2.55%
CCCc1nc(NCc2ccc3c(c2)OCO3)c2nnn(Cc3ccccc3Cl)c2n1	11.9%
O=C(N/N=C/c1cccc(OC(=O)c2ccc([N+](=O)[O-])cc2)c1)c1cccnc1	-36.5%
CCCCCCCCCCCCN1[C@@H](CC(C)=O)c2cc(F)cc(F)c2S1(=O)=O	39.5%
COc1ccc(Cc2cc(-c3ccc(F)cc3)n[nH]c2=O)cc1	-6.16%
Cc1ccc(C2CC(c3cccc(Br)c3)n3nc(N)nc3N2)cc1 (stereo unspecified)	14.7%
Brc1ccc(OCCn2ccnc2)cc1	68.5% (active)
CCOc1ccc(-n2c(SCC(=O)OC)nc3sc4c(c3c2=O)CCN(C)C4)cc1	5.98%
COc1ccc(Cc2nnc(SCC(=O)Nc3ccc(C)c(Cl)c3)[nH]c2=O)cc1	23.1%
COc1ccc(N2CCC(CNC(=S)Nc3c(C)cccc3C)C2)cc1 (stereo unspecified)	55.3% (active)
O=C(COC(=O)c1c2c(nc3ccccc13)/C(=C\c1cccs1)CCC2)Nc1ccccc1Cl	54.9% (active)
O=c1[nH]c(CCl)nc2cc(-c3ccc(Cl)cc3)sc12	55.8% (active)
O=C(CNS(=O)(=O)c1ccccc1)N1CCN(C(=O)c2ccco2)CC1	-1.99%
